In ChEMBL document CHEMBL4387738 (Bioorg Med Chem Lett, 2019):
Calls of active or inactive are those of the source. The rule behind the calls is not given here.

Columns and labels:
HCT-116 [1] = assay: Induction of apoptosis in human HCT116 cells assessed as late apoptotic cells at 5 to 25 uM incubated for 24 hrs by Annexin-V-FITC/propidium iodide staining based flow cytometric method relative to taxol; type: functional, cell-based
Procedure, shortened: (§1)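 HCT116 cells exposed to 5, 10 or 25 μM for 24 h, then stained with annexin V and propidium iodide and analysed by flow cytometry. DMSO was the negative control and Taxol the apoptosis control. Total apoptosis counted all annexin V-positive cells, early apoptosis was annexin V-positive/PI-negative, and late apoptosis was annexin V/PI double-positive.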

[2] = target: Endoplasmic reticulum chaperone BiP (Homo sapiens) (UniProt P11021); assay: Inhibition of GRP78 (26 to 636 residues) (unknown origin) expressed in Escherichia coli BL21 DE3 cells pre-incubated for 10 mins before FITC-NRLLLTG fluorescent peptide addition in presence of 20 uM ADP followed by further incubation for 2 hrs by fluorescence polarization assay
Sequence of Endoplasmic reticulum chaperone BiP (Homo sapiens) (P11021 whole entry, the tested form may be a part): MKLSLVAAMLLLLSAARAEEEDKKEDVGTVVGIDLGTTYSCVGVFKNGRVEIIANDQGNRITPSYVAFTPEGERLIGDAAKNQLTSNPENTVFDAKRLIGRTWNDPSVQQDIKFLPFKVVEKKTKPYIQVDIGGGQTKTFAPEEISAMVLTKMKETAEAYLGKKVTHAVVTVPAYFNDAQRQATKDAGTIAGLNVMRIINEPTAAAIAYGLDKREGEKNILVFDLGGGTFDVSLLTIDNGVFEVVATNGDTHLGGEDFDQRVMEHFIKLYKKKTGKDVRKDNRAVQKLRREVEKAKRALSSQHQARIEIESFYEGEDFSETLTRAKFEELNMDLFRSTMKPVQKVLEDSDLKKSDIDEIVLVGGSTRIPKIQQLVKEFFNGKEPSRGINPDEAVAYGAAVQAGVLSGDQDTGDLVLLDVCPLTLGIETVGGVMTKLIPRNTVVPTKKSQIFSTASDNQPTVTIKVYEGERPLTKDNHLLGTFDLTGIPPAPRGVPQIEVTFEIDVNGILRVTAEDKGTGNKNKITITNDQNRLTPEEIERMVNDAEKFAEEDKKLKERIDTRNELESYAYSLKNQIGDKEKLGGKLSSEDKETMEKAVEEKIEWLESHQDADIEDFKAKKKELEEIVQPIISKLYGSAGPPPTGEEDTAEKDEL
Procedure, shortened: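 Fluorescence polarization competition assay in 384-well format. Full-length GRP78 (0.75 μM) was held in the ADP-bound closed state with FITC-NRLLLTG (100 nM), and loss of polarization was read. DMSO was the negative control and heat-denatured GRP78 the positive control. IC50 was taken from a 10-point dose response.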

[3] = Inhibition of bacterial DnaK pre-incubated for 10 mins before FITC-NRLLLTG fluorescent peptide addition in presence of 20 uM ADP followed by further incubation for 2 hrs by fluorescence polarization assay; design: species or system Bacteria
Procedure, shortened: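 Repeat of the GRP78 fluorescence-polarization substrate-binding assay with the bacterial HSP70 DnaK in place of GRP78. The FITC-NRLLLTG peptide binds the substrate-binding domain in the ADP-bound closed state, raising polarization; inhibitors keep polarization low. Compound was tested in dose response and the IC50 derived. DnaK construct and concentration are not given.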

HCT-116 [4] = assay: Induction of apoptosis in human HCT116 cells assessed as increase in early apoptotic cells at 5 to 25 uM incubated for 24 hrs by Annexin-V-FITC/propidium iodide staining based flow cytometric method relative to taxol; type: functional, cell-based; procedure, shortened: as §1
HCT-116 [5] = assay: Induction of apoptosis in human HCT116 cells assessed as apoptotic cells at 10 uM incubated for 24 hrs by Annexin-V-FITC/propidium iodide staining based flow cytometric method relative to taxol; type: functional, cell-based; procedure, shortened: as §1
HCT-116 [6] = assay: Induction of apoptosis in human HCT116 cells assessed as increase in apoptotic cells at 25 uM incubated for 24 hrs by Annexin-V-FITC/propidium iodide staining based flow cytometric method relative to taxol; type: functional, cell-based; procedure, shortened: as §1
HCT-116 [7] = assay: Induction of apoptosis in human HCT116 cells at 5 to 25 uM incubated for 24 hrs by Annexin-V-FITC/propidium iodide staining based flow cytometric method; type: functional, cell-based; procedure, shortened: as §1
HCT-116 [8] = assay: Induction of apoptosis in human HCT116 cells 25 uM incubated for 16 to 48 hrs by Annexin-V-FITC/propidium iodide staining based flow cytometric method; type: functional, cell-based; conditions: TDE = time-dependent effect
Procedure, shortened: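 Time course in HCT116 cells. After treatment, cells were stained with annexin V and propidium iodide and analysed by flow cytometry. Early apoptosis was scored as annexin V+/PI−, late apoptosis as annexin V+/PI+. DMSO served as the negative control and Taxol as the apoptosis control.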

HCT-116 [9] = assay: Induction of autophagy in human HCT116 cells assessed as reduction in p62 level at 2 to 10 uM after 16 hrs by Western blot analysis
HCT-116 [10] = assay: Induction of autophagy in human HCT116 cells assessed as increase in LC3-2 level at 2 to 10 uM after 16 hrs by Western blot analysis
HCT-116 [11] = assay: Induction of autophagy in human HCT116 cells assessed as reduction in LC3-1 level at 2 to 10 uM after 16 hrs by Western blot analysis

CC(=O)O[C@H]1C(=O)[C@@]2(C)[C@H]([C@H](OC(=O)c3ccccc3)[C@]3(O)C[C@H](OC(=O)[C@H](O)[C@@H](NC(=O)c4ccccc4)c4ccccc4)C(C)=C1C3(C)C)[C@]1(OC(C)=O)CO[C@@H]1C[C@@H]2O
Activity (HCT-116 [1]): Active

Oc1c(Cl)cc(Cl)c(Cl)c1Sc1c(O)c(Cl)cc(Cl)c1Cl
inhibition [2]: Active

Oc1c(Cl)cc(Cl)cc1Cc1cc(Cl)cc(Cl)c1O
inhibition [2]: Active

Oc1c(Cl)cc(Cl)cc1Sc1cc(Cl)cc(Cl)c1O
inhibition [2]: Active

Oc1c(Cl)cc(Cl)c(Cl)c1Cc1c(O)c(Cl)cc(Cl)c1Cl [HEXACHLOROPHENE]
inhibition [2]: Dose-dependent effect
IC50 [3]: 51.6 µM
Activity (HCT-116 [4]): Active
Activity (HCT-116 [5]): Active
Activity (HCT-116 [6]): Active
Activity (HCT-116 [1]): Active
Activity (HCT-116 [7]): Dose-dependent effect
Activity (HCT-116 [8]): Tde
Activity (HCT-116 [9]): Active
Activity (HCT-116 [10]): Active
Activity (HCT-116 [11]): Active
